From the RNAGym collection of RNA variant scans (doi:10.1126/science.aae0568)
Variants at the floor of the assay were thinned out.

B1: tRNA (parent)
chain: GUUCCGUUGGCGUAAUGGUAACGCGUCUCCCUCCUAAGGAGAAGACUGCGGGUUCGAGUCCCGUACGGAACG

Variants of: B1
Experiment: yeast fitness relative to wild type (ratio to wild type); higher = fitter; tRNA-Arg(CCU), competitive growth, 37 C, YPD
How it was run: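 Changes in genotype frequencies gave Darwinian fitness relative to wild type. Frequencies were read by 100-nucleotide paired-end sequencing of gene amplicons before and after pooled Saccharomyces cerevisiae strains, carrying tRNA-Arg(CCU) gene variants at the native locus, were competed in YPD at 37°C for 24 hours in six replicates. A genotype was kept only with ≥ 100 starting reads, and estimates < 0.5 were set to 0.5.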

Variant | yeast fitness
C5U A20G U35C A37G | ≤ 0.5
C5U A14U A21G A65C | ≤ 0.5
C5U C24G U53A G63A | ≤ 0.5
C5U A65C G68A | 0.681
C5U A21U C30G C66A | 0.552
C5U C22U U35A A37U G67A | ≤ 0.5
C5U A37U A42U A69U | ≤ 0.5
C5U A14C C55A | ≤ 0.5
C5U A15G U16A A20G U28A C30A C33A A36U | ≤ 0.5
C5U A45C C49U G56A | 0.616
C5U A14C A21C C33U G56A | ≤ 0.5
C5U C33U | 0.71
C5U A42C A69C | 0.803
C5U C11U C34A | 0.558
C5U A20C A36G | 0.632
C5U C24U C55U | 0.711
C5U C11A A21G A40U | 0.68
C5U A15G C60A A70C | ≤ 0.5
C5U C24U A40C A45U | ≤ 0.5
C5U A21U U53A A57U C60A G68C | ≤ 0.5
C5U C29U G50C U59A | ≤ 0.5

Variant | yeast fitness
C5U C11G C29G C46U | ≤ 0.5
C5U C29U A36G U59A | ≤ 0.5
C5U C27G U35G G44A | ≤ 0.5
C5U A70U | 0.98
C5U A70G | 1.01
C5U C11U | 0.889
C5G U64A | 0.784
C5U C22U A57U | 0.574
C5U A20C A70U | 0.732
C5U C27U G41A | 0.573
C5U A14U U16A | ≤ 0.5
C5U C30A C33G A42C C60A C66A A69C | ≤ 0.5
C5U C11U A65U C66G | ≤ 0.5
C5U A21G A57C | 0.562
C5U A20G C22G C29A A45U | 0.563
C5U C29A U32C C60A | 0.596
C5U A20C C34A U64C | ≤ 0.5
C5U A14C C29U C46A | ≤ 0.5
C5U C24U A69C | 0.777
C5U C11U U28G A40C | 1.13
C5U C11U G67C | 0.659

Variant | yeast fitness
C5U C11A A45G | 0.537
C5U A14U C30U G39C | ≤ 0.5
C5U C11A A20C C22G C30U C31G C61A | 0.543
C5U A15U U54A C55U C66A | ≤ 0.5
C5U A65U G67A | 0.921
C5U A21U G68A | ≤ 0.5
C5U C22U C33U G68C A69U | ≤ 0.5
C5U C22U A37C C55A | 0.538
C5U A37C C60U G67A | 0.558
C5U A14G C24U A40U C55G | ≤ 0.5
C5G U59G C66U | ≤ 0.5
C5U A14C G41C A43C | ≤ 0.5
C5U C31G G41A G52C C60U C62G C66G | ≤ 0.5
C5U A20C G67A | 1.01
C5U A15G C22U A37U A65C | ≤ 0.5
C5U C29G C31G A36U A37C A57C G68C | ≤ 0.5
C5U C27G U47C A70U | ≤ 0.5
C5U C11G A15U G56C C61G | ≤ 0.5
C5U C22G C27U | 0.612
C5U A65U | 0.999
C5U A65C | 0.922

Variant | yeast fitness
C5U C22G C24G C31U A70C | ≤ 0.5
C5U C31U A37C A43U G50C A57G | ≤ 0.5
C5U A15U U16A C29U C55U | ≤ 0.5
C5U C11G U13C A15U U32A U35G C55A C61G | ≤ 0.5
C5U A36U A70U | 0.628
C5U C22U C30G A57U C66U A70U | ≤ 0.5
C5U A45C G56C | 0.572
C5U C31G U59C | 0.913
C5U A45U C62G G63A | ≤ 0.5
C5U A20U C49G A69C | ≤ 0.5
C5U C22A C33G C55U | ≤ 0.5
C5U C11G G51A | ≤ 0.5
C5U A14C A21C U53G A57C | ≤ 0.5
C5U A37G A43C G63C | ≤ 0.5
C5U C29U G38C | ≤ 0.5
C5U A21U U28C C30G A70U | ≤ 0.5
C5U C11G C49U C61A | ≤ 0.5
C5U A57U C61U | 0.59
C5U C11A A21C C27G | 0.564
C5U C33U C62A | 0.579
C5U A14G C29U A37U | ≤ 0.5
